Measurements taken from ChEMBL document CHEMBL1681731, “Synthesis, in vitro anti-inflammatory and cytotoxic evaluation, and mechanism of action studies of 1-benzoyl-β-carboline and 1-benzoyl-3-carboxy-β-carboline derivatives” (Bioorg Med Chem, 2011).
Active and inactive are the calls of the source. The rule behind the calls is not given here.

What was measured:
[1] = Cytotoxicity against mouse […] cells by MTT assay; type: functional
Procedure, shortened: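 Viability of RAW 264.7 cells taken as mitochondrial reduction of MTT to formazan. Formazan read at OD550.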

RAW264.7 [2] = assay: Antiinflammatory activity against mouse RAW264.7 cells assessed as reduction of lipopolysaccharide/interferon-gamma induced PGE2 production at 3 uM after 18 hrs; type: functional; settings: RAW264.7, 18 h
Procedure, shortened: (§1)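 RAW 264.7 macrophages (passages 9–20) stimulated with LPS/IFN-γ; compound tested at 1, 3 and 10 µM. Supernatant PGE2 measured by competitive EIA: anti-PGE2 antibody plus peroxidase-PGE2 tracer, 1 h RT; TMB/H2O2 30 min; H2SO4 stop; A450. Results given as % inhibition.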

RAW264.7 [3] = assay: Antiinflammatory activity against mouse RAW264.7 cells assessed as reduction of lipopolysaccharide/interferon-gamma induced PGE2 production at 1 uM by EIA; type: functional; procedure, shortened: as §1
A549 = assay: Cytotoxicity activity against human A549 cells assessed as growth inhibition at 10 ug/ml after 72 hrs sulforhodamine B assay; type: functional; settings: A549, 72 h
Procedure, shortened: (§2)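 Cells kept in RPMI-1640/10% FBS with antibiotics at 37 °C, 5% CO2. Trypsinized cells seeded and given compound from DMSO-diluted stock. Incubated 72 h, then fixed with 10% TCA. Stained 10 min with 0.4% sulforhodamine B in 1% HOAc, washed, dye dissolved in 10 mM Trizma. A515 read; growth relative to net protein increase of controls.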

[4] = Antiinflammatory activity against human neutrophil assessed as inhibition of N-formyl-l-methionyl phenylalanine/cytochalasin B-induced elastase release; type: functional, cell-based
Procedure, shortened: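 Neutrophils (6 × 10^5/mL) supplemented with 100 µM MeO-Suc-Ala-Ala-Pro-Val-p-nitroanilide, equilibrated 2 min at 37 °C, then given drug or 0.1% DMSO vehicle for 5 min. Activated with 100 nM FMLP plus 0.5 µg/mL cytochalasin B. Absorbance at 405 nm followed continuously. Release expressed as percent of drug-free activated control. IC50 computed; mean ± SEM, n = 3.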

[5] = Therapeutic index, ratio of CC50 for mouse […] cells to EC50 for inhibition of lipopolysaccharide/interferon-gamma induced nitric oxide production in mouse […] cells; type: cell-based; settings: read-out: TI
KB = assay: Cytotoxicity activity against human KB cells assessed as growth inhibition at 10 ug/ml after 72 hrs sulforhodamine B assay; type: functional; procedure, shortened: as §2
[6] = Antiinflammatory activity against human neutrophil assessed as inhibition of N-formyl-l-methionyl phenylalanine/cytochalasin B-induced superoxide anion generation by spectrophotometry; type: functional, cell-based
Procedure, shortened: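 Ferricytochrome c (0.5 mg/mL) reduction, SOD-inhibitable, with 1 mM Ca2+. Neutrophils (6 × 10^5 cells/mL) equilibrated 2 min at 37 °C, then drug or 0.1% DMSO for 5 min. Cytochalasin B 1 µg/mL preincubation, then 100 nM FMLP for 3 min. A550 monitored continuously with stirring. IC50 computed; mean ± SEM, n = 3.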

[7] = Cytotoxicity activity against human KBVIN cells assessed as growth inhibition at 10 ug/ml after 72 hrs sulforhodamine B assay; type: functional; procedure, shortened: as §2
DU-145 = assay: Cytotoxicity activity against human DU145 cells assessed as growth inhibition at 10 ug/ml after 72 hrs sulforhodamine B assay; type: functional; settings: DU-145, 72 h; procedure, shortened: as §2
RAW264.7 [8] = assay: Antiinflammatory activity against mouse RAW264.7 cells assessed as reduction of lipopolysaccharide/interferon-gamma induced PGE2 production at 10 uM after 18 hrs; type: functional; settings: RAW264.7, 18 h; procedure, shortened: as §1
[9] = Antiinflammatory activity against mouse […] cells assessed as inhibition of lipopolysaccharide/interferon-gamma induced nitric oxide production; type: functional, cell-based
Procedure, shortened: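 RAW 264.7 cells in DMEM/10% FCS, passages 9–20. Nitrite induced by LPS (1 µg/mL) plus IFN-γ (50 U/mL) for 18 h with or without compound. Griess reagent (1% sulfanilamide, 0.1% naphthylenediamine in 5% H3PO4) read at OD550. EC50 calculated.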

[10] = tested on: Radical scavenging activity; assay: Antioxidant activity assessed as residual DPPH radical scavenging activity; type: functional

IC50 [4]	IC50 [6]	EC50 ([9]; Mus musculus, read-out: EC50)	EC50 [9]	Structure (SMILES)	CC50 [1]	inhibition at 3 µM (RAW264.7 [2])	inhibition at 1 µM (RAW264.7 [3])	GI50 (A549)	selectivity ratio [5]	GI50 (KB)	GI50 [7]	GI50 (DU-145)	inhibition at 10 µM (RAW264.7 [8])	Activity [10]
> 30 µM	> 30 µM	6.97 µM		O=C(c1ccccc1Br)c1nccc2c1[nH]c1ccccc12	53.8 µM	37%	0%	> 40 µM	8	> 40 µM	> 40 µM	> 40 µM	89%	
> 30 µM	> 30 µM	0.66 µM		O=C(c1ccc([N+](=O)[O-])cc1)c1nccc2c1[nH]c1ccccc12	3.86 µM	100%	0%	> 40 µM	6	> 40 µM	> 40 µM	> 40 µM	100%	
1.99 µM	2.28 µM	0.53 µM		O=C(O)c1cc2c([nH]c3ccccc32)c(C(=O)c2ccc(Br)cc2)n1	10.7 µM	100%	98%	> 40 µM	20	> 40 µM	> 40 µM	> 40 µM		inactive
> 30 µM	> 30 µM	0.51 µM		COC(=O)c1cc2c([nH]c3ccccc32)c(C(=O)c2ccc(OC)cc2)n1	1.95 µM	100%	98%	> 40 µM	4	> 40 µM	> 40 µM	> 40 µM		
> 30 µM	> 30 µM	0.3 µM		O=C(c1ccc(Br)cc1)c1nccc2c1[nH]c1ccccc12	149 µM	100%	98%	> 40 µM	492	> 40 µM	> 40 µM	> 40 µM		
		0.47 µM		Cc1cccc(C(=O)c2nc(C(=O)O)cc3c2[nH]c2ccccc23)c1	16.4 µM	100%	98%		34					inactive
> 30 µM	9.4 µM		Not Active	CC(O)c1nccc2c1[nH]c1ccccc12 (stereo not given)	0.28 µM	0%	0%	> 40 µM		> 40 µM	> 40 µM	> 40 µM	0%	
5.82 µM	14.5 µM	0.92 µM		CC(=O)c1nc(C(N)=O)cc2c1[nH]c1ccccc12 [STELLARINES A]	19.8 µM	90%	0%	> 40 µM	21	> 40 µM	> 40 µM	> 40 µM	90%	
		2.08 µM		COc1ccc(C(O)c2nccc3c2[nH]c2ccccc23)cc1 (stereo not given)	1590 µM	0%	0%		764				19%	

More lines, now with the values behind:

Structure (SMILES)	IC50 [4]	IC50 [6]	EC50 ([9]; Mus musculus, read-out: EC50)	EC50 [9]	CC50 [1]	inhibition at 3 µM (RAW264.7 [2])	inhibition at 1 µM (RAW264.7 [3])	GI50 (A549)	selectivity ratio [5]	GI50 (KB)	GI50 [7]	GI50 (DU-145)	inhibition at 10 µM (RAW264.7 [8])	Activity [10]
OC(c1ccccc1)c1nccc2c1[nH]c1ccccc12 (stereo not given)	> 30 µM	7.88 µM	0.31 µM		57.4 µM	0%	0%	> 40 µM	186	> 40 µM	22.6 µM	> 40 µM	0%	
COc1ccc(C(=O)c2nccc3c2[nH]c2ccccc23)cc1	> 30 µM	> 30 µM	4.59 µM		83.4 µM	95%	0%	> 40 µM	18	> 40 µM	> 40 µM	> 40 µM	95%	
OC(c1ccc(Br)cc1)c1nccc2c1[nH]c1ccccc12 (stereo not given)	14.2 µM	8.84 µM	0.74 µM		70.1 µM	21%	0%	19 µM	95	15.9 µM	14.5 µM	13.3 µM	34%	
O=C(c1cccc([N+](=O)[O-])c1)c1nccc2c1[nH]c1ccccc12		16.6 µM	1.06 µM		21.6 µM	95%	0%	> 40 µM	20	> 40 µM	> 40 µM	> 40 µM	96%	
Cc1ccc(C(=O)c2nc(C(=O)O)cc3c2[nH]c2ccccc23)cc1	3.13 µM	6.27 µM	0.5 µM		17.7 µM	100%	100%	> 40 µM	35	> 40 µM	> 40 µM	> 40 µM		inactive
O=c1cc(N2CCOCC2)oc2c(-c3ccccc3)cccc12 [LY-294002]	1.92 µM	1.12 µM												
CC(=O)O[C@H]1C(=O)[C@@]2(C)[C@H]([C@H](OC(=O)c3ccccc3)[C@]3(O)C[C@H](OC(=O)[C@H](O)[C@@H](NC(=O)c4ccccc4)c4ccccc4)C(C)=C1C3(C)C)[C@]1(OC(C)=O)CO[C@@H]1C[C@@H]2O [PACLITAXEL]								0.00558 µM		0.00487 µM	> 1 µM	0.00555 µM		
N=C(N)NN [PIMAGEDINE]			22.6 µM		358 µM	21%	8%		16				42%	
COc1ccccc1C(=O)c1nc(C(=O)O)cc2c1[nH]c1ccccc12														inactive
COc1cccc(C(=O)c2nc(C(=O)O)cc3c2[nH]c2ccccc23)c1														inactive
O=C(c1ccccc1)c1nccc2c1[nH]c1ccccc12	> 30 µM	> 30 µM	2.67 µM		131 µM	39%	0%	> 40 µM	49	> 40 µM	> 40 µM	> 40 µM	82%	
O=C(c1cccc(Br)c1)c1nccc2c1[nH]c1ccccc12	> 30 µM	> 30 µM	1.16 µM		51.4 µM	98%	97%	> 40 µM	44	> 40 µM	> 40 µM	> 40 µM		
COc1ccc2c(c1)c(CC(=O)O)c(C)n2C(=O)c1ccc(Cl)cc1 [INDOMETHACIN]	32 µM	38.3 µM												
Cc1ccccc1C(=O)c1nccc2c1[nH]c1ccccc12	> 30 µM	> 30 µM	2.12 µM			44%	0%	> 40 µM	> 2000	> 40 µM	> 40 µM	> 40 µM	82%	
O=C(O)c1cc2c([nH]c3ccccc32)c(C(=O)c2cccc([N+](=O)[O-])c2)n1														inactive
Cc1ccc(C(=O)c2nccc3c2[nH]c2ccccc23)cc1	> 30 µM	> 30 µM	1.26 µM		52.8 µM	99%	25%	> 40 µM	42	> 40 µM	> 40 µM	> 40 µM	100%	
